Drawing on ChEMBL document CHEMBL1671773, “Benzoquinazoline derivatives as new agents affecting DNA processing” (Bioorg Med Chem, 2011), this text covers IC50, Activity and inhibition for nine molecules.

The source made the active and inactive calls. The calls are words filed in the database; no cut-off is given here. Bounds are passed on as bounds.

A word on the IC50: it is the concentration needed to halve the response being measured. High values mean lower potency, low ones higher potency.

Assay [1] relates to HeLa. Nature of the assay: Growth inhibition in human HeLa cells after 72 hrs by trypan blue assay. Format: functional, cell-based. Summed up: (§1)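 HeLa (F-12 medium) and A431 (D-MEM) cells were grown with 10% heat-inactivated FCS and antibiotics at 37 °C under 5% CO2. 4 × 10⁴ cells per well were seeded for 24 h, then medium was replaced with fresh medium containing test agents for 72 h. Viability was read by trypan blue. IC50 is the concentration halving cell number versus control.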

A further assay relates to A-431. Nature of the assay: Growth inhibition in human A431 cells after 72 hrs by trypan blue assay. It counts as functional, cell-based. The following applies: A-431, 72 h. Summed up: as §1
Another assay concerns HL-60. Nature of the assay: Growth inhibition in human HL60 cells after 72 hrs by trypan blue assay. Format: functional, cell-based. The following applies: HL-60, 72 h. Summed up:
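HL-60 cells were grown in RPMI 1640 with 15% heat-inactivated FCS and antibiotics at 37 °C under 5% CO2. 4 × 10⁴ cells per well were seeded, and after 24 h test agents were added to complete medium for 72 h. Viability was read by trypan blue. IC50 is the concentration giving 50% reduction in cell number versus control cultures.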

For assay [2], the system named is Nucleic Acid. Briefly: Stabilization of supercoiled pBR322 DNA-human recombinant topoisomerase 2 complex assessed as linear DNA formation at 8 uM after 60 mins. It counts as nucleic-acid assay. The following applies: Escherichia coli.
Assay [3] concerns Nucleic Acid. Nature of the assay: Induction of Escherichia coli supercoiled pBR322 DNA cleavage at 50 uM after 60mins by gel electrophoresis. It counts as nucleic-acid assay.
Assay [4] concerns Nucleic Acid. Briefly: Stabilization of supercoiled pBR322 DNA-human recombinant topoisomerase 2 complex assessed as linear DNA formation at 10 to 100 uM after 60 mins. Format: nucleic-acid assay. The following applies: Escherichia coli.
Assay [5] concerns Nucleic Acid. Nature of the assay: Binding affinity to Salmon testes DNA assessed as drug-DNA complex formation at drug/DNA ratio 0.08 by linear flow dichroism method. Format: nucleic-acid assay. The following applies: Salmonidae.
In assay [6] the test system is Nucleic Acid. Briefly: Induction of Escherichia coli supercoiled pBR322 DNA cleavage after 60mins by gel electrophoresis. Format: nucleic-acid assay.
Assay [7] has as its system HeLa. Nature of the assay: Induction of apoptosis in human HeLa cells assessed as induction of DNA fragmentation at 200 uM after 24 hrs using ethidium bromide staining by agarose gel electrophoresis. It counts as functional, cell-based. Summed up:
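HeLa cells (5 × 10⁵) were preincubated 24 h at 37 °C, then medium was replaced with fresh medium containing test agent; controls received solvent alone. After 24 h, nuclear DNA was extracted and dissolved in TE buffer (10 mM Tris pH 8, 1 mM EDTA). Fragmentation was examined on a 1% agarose gel.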

The target in assay [8] is DNA topoisomerase 2-alpha (Homo sapiens) (UniProt P11388). Nature of the assay: Inhibition of human recombinant topoisomerase 2-mediated relaxation of supercoiled pBR322 DNA upt0 100 uM after 60 mins by agarose gel electrophoresis. In short, it runs like this:
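Supercoiled pBR322 (0.25 µg) was incubated with 1 U topoisomerase II plus compounds for 60 min at 37 °C in 20 µL. The reaction was stopped with SDS stop buffer and 50 µg/mL proteinase K for 30 min at 37 °C. Products were run on a 1% agarose gel at room temperature, then stained with 1 µg/mL ethidium bromide and imaged under UV.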

The subject of assay [9] is Nucleic Acid. Nature of the assay: Binding affinity to Salmon testes DNA assessed as drug-DNA complex formation at drug/DNA ratio 0.16 by linear flow dichroism method. Format: nucleic-acid assay. The following applies: Salmonidae.

DNA topoisomerase 2-alpha (Homo sapiens), sequence (P11388 whole entry): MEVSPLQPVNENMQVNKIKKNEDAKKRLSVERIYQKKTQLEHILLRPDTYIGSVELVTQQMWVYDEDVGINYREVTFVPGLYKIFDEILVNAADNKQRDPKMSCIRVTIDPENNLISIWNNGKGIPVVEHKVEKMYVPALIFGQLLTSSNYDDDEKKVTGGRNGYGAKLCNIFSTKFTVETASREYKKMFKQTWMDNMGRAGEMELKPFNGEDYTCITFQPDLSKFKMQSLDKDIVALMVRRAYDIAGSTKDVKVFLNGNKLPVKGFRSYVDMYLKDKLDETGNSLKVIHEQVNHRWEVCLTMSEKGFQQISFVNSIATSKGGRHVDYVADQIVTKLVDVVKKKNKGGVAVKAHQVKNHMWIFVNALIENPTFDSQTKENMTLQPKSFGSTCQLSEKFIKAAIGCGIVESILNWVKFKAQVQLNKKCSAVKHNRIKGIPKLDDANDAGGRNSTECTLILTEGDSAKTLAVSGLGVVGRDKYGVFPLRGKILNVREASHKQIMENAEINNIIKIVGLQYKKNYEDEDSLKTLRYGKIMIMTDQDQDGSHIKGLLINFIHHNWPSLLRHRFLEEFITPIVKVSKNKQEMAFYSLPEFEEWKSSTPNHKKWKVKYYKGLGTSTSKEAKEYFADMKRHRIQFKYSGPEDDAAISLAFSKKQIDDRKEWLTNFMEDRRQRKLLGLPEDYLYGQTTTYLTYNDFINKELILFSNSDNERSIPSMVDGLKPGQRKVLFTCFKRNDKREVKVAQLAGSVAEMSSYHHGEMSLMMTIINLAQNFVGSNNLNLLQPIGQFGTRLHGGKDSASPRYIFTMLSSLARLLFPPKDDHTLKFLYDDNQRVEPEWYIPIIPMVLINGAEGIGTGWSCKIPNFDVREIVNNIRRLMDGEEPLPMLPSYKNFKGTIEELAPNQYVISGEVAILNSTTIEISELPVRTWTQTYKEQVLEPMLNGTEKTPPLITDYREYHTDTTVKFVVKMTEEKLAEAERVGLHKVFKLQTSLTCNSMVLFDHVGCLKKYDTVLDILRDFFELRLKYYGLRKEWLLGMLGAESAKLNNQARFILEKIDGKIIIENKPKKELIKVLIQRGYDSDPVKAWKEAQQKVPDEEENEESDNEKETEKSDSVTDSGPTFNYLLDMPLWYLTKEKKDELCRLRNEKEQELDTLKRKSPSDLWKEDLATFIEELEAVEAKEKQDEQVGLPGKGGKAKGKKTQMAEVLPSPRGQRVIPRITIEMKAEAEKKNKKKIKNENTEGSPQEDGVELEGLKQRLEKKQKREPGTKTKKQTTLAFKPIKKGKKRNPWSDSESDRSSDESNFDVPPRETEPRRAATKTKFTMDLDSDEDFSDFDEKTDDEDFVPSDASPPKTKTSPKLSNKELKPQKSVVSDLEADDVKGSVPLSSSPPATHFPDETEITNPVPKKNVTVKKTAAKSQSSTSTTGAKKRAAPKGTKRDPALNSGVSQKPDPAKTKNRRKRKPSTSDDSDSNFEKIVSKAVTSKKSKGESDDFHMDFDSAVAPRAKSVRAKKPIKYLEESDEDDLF

With `COc1cc(NS(C)(=O)=O)ccc1Nc1cc2ncncc2c2ccccc12`, the results for the IC50 in the assay on HeLa [1], with A-431 and in the assay with HL-60 were > 100 µM, 77.7 µM and 30.7 µM, respectively.
Take `COc1cc(NS(C)(=O)=O)ccc1Nc1cc2cncnc2c2ccccc12`: the IC50 in the assay on HeLa [1] was > 100 µM; in the assay on A-431, > 100 µM; with HL-60, 26.9 µM.
`COc1cc(NS(C)(=O)=O)ccc1Nc1c2ccccc2nc2ccccc12` [AMSACRINE]: the IC50 in the assay with HeLa [1] was determined as 0.012 µM; in the assay with A-431 it was 0.17 µM; with HL-60 it was 0.006 µM. Moreover, the result with Nucleic Acid [2] was Active.
In the case of `CN(C)CCNc1cc2ncncc2c2ccccc12`, the figures for the IC50 with HeLa [1], with A-431 and with HL-60 were 23.2 µM, 4.3 µM and 4.3 µM, respectively. The inhibition result in the assay on Nucleic Acid [3] is “Dose-dependent effect”. The result in the assay with Nucleic Acid [4], with Nucleic Acid [5] and in the assay on HeLa [7] was Active. For the same molecule, the inhibition entry in the assay on Nucleic Acid [6] is “Active”.
Consider `Cc1c2ccncc2c(C)c2c1[nH]c1ccccc12` [ELLIPTECINE], for which the results for the IC50 with HeLa [1], in the assay with A-431 and with HL-60 were 0.31 µM, 0.47 µM and 0.64 µM, respectively.
Take `CN(C)CCNc1cc2cncnc2c2ccccc12`: the IC50 in the assay with HeLa [1] was found to be 15.7 µM; in the assay on A-431, 3.6 µM; in the assay with HL-60 it was 10.8 µM. The inhibition result with Nucleic Acid [3] is “Dose-dependent effect”. The outcome with Nucleic Acid [4], in the assay with Nucleic Acid [5] and in the assay on HeLa [7] was Active. Also, the inhibition result with Nucleic Acid [6] is “Active”.
Turning to `CN(C)CCNc1ncnc2c1ccc1ccccc12`, the IC50 was > 100 µM with HeLa [1], 50.5 µM in the assay with A-431 and 61.6 µM in the assay with HL-60. In addition, the result with Nucleic Acid [5] and with Nucleic Acid [9] was Active. In addition, in assay [8], the inhibition result was “inactive”.
Turning to `CS(=O)(=O)Nc1ccc(Nc2cc3cncnc3c3ccccc23)cc1`, the 50% inhibitory concentration (IC50) is > 100 µM with HeLa [1], 57.7 µM in the assay with A-431 and 26.5 µM with HL-60.
The like results for `CS(=O)(=O)Nc1ccc(Nc2cc3ncncc3c3ccccc23)cc1` were, in that order, > 100 µM, > 100 µM and > 100 µM.
